These results are taken from article PMC8757366 (ACS Omega, 2021).

The term IC50 denotes the concentration that gives 50% inhibition. Lower therefore signals inhibition by little substance. One may read the Kd as a measure of binding affinity in units of concentration. Read a low Kd as tighter binding.

Square brackets hold non-standard residues; d marks the D form. Peptide text beside a SMILES is read from it. * marks the point of attachment. Phe(3,4-(OMe)2) = COc1ccc(C[C@H](N)C(=O)O)cc1OC; Phe(F5) = N[C@@H](Cc1c(F)c(F)c(F)c(F)c1F)C(=O)O; Lys(Et,iPr) = CCN(CCCC[C@H](N)C(=O)O)C(C)C; Cha = N[C@@H](CC1CCCCC1)C(=O)O; Nicotinoyl = O=C(c1cccnc1)*; X1 = Nc1cc(C(=O)*)ccc1Br

The target of one experiment is CBX5 chromodomain (Homo sapiens, UniProt P45973). Briefly: TR-FRET competition assay, CBX5. In kind it is binding. As to conditions: for selectivity for CBX5 over CBX7: from TR-FRET IC50 values; for affinity improvement toward CBX5 over UNC5191 by TR-FRET: compared to UNC5191. The method, boiled down: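 Competition of biotinylated peptide tracer P42 from His-tagged chromodomain: CBX5 30 nM with 30 nM tracer, MPP8 25 nM with 50 nM tracer. Detection with 10 nM ULight-anti-6xHis and 2 nM Eu-streptavidin in 20 mM Tris pH 7.5, 150 mM NaCl, 0.05% Tween 20, 2 mM DTT. 1 h equilibration in dark; 665/615 nm ratio. 0–100% scale against DMSO and 100 μM UNC5241. Four-parameter IC50 fit; mean ± SD of three replicates.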
(In general: In TR-FRET formats the signal depends on donor and acceptor labels being close together.)

For the next experiment, the target named is CBX5 (HP1α) chromodomain (Homo sapiens, UniProt P45973). Briefly: Isothermal titration calorimetry. The experiment is classed as binding. As to conditions: for Kd: CBX5 ITC Kd, 25 °C. A digest of the protocol: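 Run at 25 °C in 25 mM Tris–HCl pH 7.5, 150 mM NaCl, 2 mM β-mercaptoethanol. His-tagged chromodomain expressed in E. coli and purified by Ni affinity and size exclusion; concentration by Edelhoch method. Typically 50 μM protein with 0.5 mM compound or 100 μM with 1.0 mM, always 10:1. One 0.2 μL injection, then 26 × 1.5 μL at 180 s spacing; first point deleted; one-site fit. Mean ± SD of at least two replicates.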
(ITC needs no label: the signal is the heat of the interaction.)

Sequence of CBX5 (HP1α) chromodomain (P45973 18-75): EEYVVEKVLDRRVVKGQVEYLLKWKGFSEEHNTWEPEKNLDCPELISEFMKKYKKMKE
Sequence of CBX5 chromodomain (P45973 18-75): as above

For the molecule `CCN(CCCC[C@H](NC(=O)[C@H](CC(C)C)NC(=O)[C@H](C)NC(=O)[C@H](CC1CCCCC1)NC(=O)c1cccnc1)C(=O)N[C@@H](CO)C(N)=O)C(C)C` [UNC6383, N-((8S,11S,14S,17S)-8-(((S)-1-Amino-3-hydroxy-1-oxopropan-2-yl)carbamoyl)-18-cyclohexyl-3-ethyl-11-isobutyl-2,14-dimethyl-10,13,16-trioxo-3,9,12,15-tetraazaoctadecan-17-yl)nicotinamide] (Nicotinoyl-[Cha]AL[Lys(Et,iPr)]S-NH2), the “selectivity for CBX5 over CBX7” value at CBX5 chromodomain is on record as 11 fold.
With `CCN(CCCC[C@H](NC(=O)[C@H](Cc1ccc(OC)c(OC)c1)NC(=O)[C@H](C)NC(=O)[C@H](CC1CCCCC1)NC(=O)c1ccc(Br)c(N)c1)C(=O)N[C@@H](CO)C(N)=O)C(C)C` [UNC7047, 3-Amino-N-((8S,11S,14S,17S)-8-(((S)-1-amino-3-hydroxy-1-oxopropan-2-yl)carbamoyl)-18-cyclohexyl-11-(3,4-dimethoxybenzyl)-3-ethyl-2,14-dimethyl-10,13,16-trioxo-3,9,12,15-tetraazaoctadecan-17-yl)-4-bromobenzamide] (X1-[Cha]A[Phe(3,4-(OMe)2)][Lys(Et,iPr)]S-NH2), on CBX5 chromodomain, the half-inhibitory concentration (IC50) was 79 ± 40 nM and the “affinity improvement toward CBX5 over UNC5191 by TR-FRET” value worked out at 80 fold. Moreover, binding at CBX5 (HP1α) chromodomain (mean ± SD of three replicates) was characterised by a dissociation constant (Kd) of 237 ± 68 nM. The “potency for CBX5 relative to UNC5191 by ITC” value at CBX5 (HP1α) chromodomain (ITC Kd compared to UNC5191) is listed as 30 fold.
Take `CCN(CCCC[C@H](NC(=O)[C@H](CC(C)C)NC(=O)[C@H](C)NC(=O)[C@H](Cc1c(F)c(F)c(F)c(F)c1F)NC(=O)c1cccnc1)C(=O)N[C@@H](CO)C(N)=O)C(C)C` [UNC4869, N-((8S,11S,14S,17S)-8-(((S)-1-Amino-3-hydroxy-1-oxopropan-2-yl)carbamoyl)-3-ethyl-11-isobutyl-2,14-dimethyl-10,13,16-trioxo-18-(perfluorophenyl)-3,9,12,15-tetraazaoctadecan-17-yl)nicotinamide] (Nicotinoyl-[Phe(F5)]AL[Lys(Et,iPr)]S-NH2): on CBX5 chromodomain, the “affinity improvement toward CBX5 over UNC5191 by TR-FRET” value is recorded as “about 3 fold” and the “selectivity for CBX5 over CBX7” value was determined as 26 fold.
`CCN(CCCC[C@H](NC(=O)[C@H](Cc1ccc(OC)c(OC)c1)NC(=O)[C@H](C)NC(=O)[C@H](Cc1ccccc1)NC(=O)c1cccnc1)C(=O)N[C@@H](CO)C(N)=O)C(C)C` [UNC6392, N-((8S,11S,14S,17S)-8-(((S)-1-Amino-3-hydroxy-1-oxopropan-2-yl)carbamoyl)-11-(3,4-dimethoxybenzyl)-3-ethyl-2,14-dimethyl-10,13,16-trioxo-18-phenyl-3,9,12,15-tetraazaoctadecan-17-yl)nicotinamide] (Nicotinoyl-FA[Phe(3,4-(OMe)2)][Lys(Et,iPr)]S-NH2) gave a Kd on CBX5 (HP1α) chromodomain (one site binding model) of 1270 nM. For the same molecule, the “potency for CBX5 relative to UNC6384 by ITC” value on CBX5 (HP1α) chromodomain (ITC Kd compared to UNC6384) stood at 2 fold.
The molecule `CCN(CCCC[C@H](NC(=O)[C@H](CC(C)C)NC(=O)[C@H](C)NC(=O)[C@H](Cc1ccccc1)NC(=O)c1cccnc1)C(=O)N[C@@H](CO)C(N)=O)C(C)C` [UNC5191, N-((8S,11S,14S,17S)-8-(((S)-1-Amino-3-hydroxy-1-oxopropan-2-yl)carbamoyl)-3-ethyl-11-isobutyl-2,14-dimethyl-10,13,16-trioxo-18-phenyl-3,9,12,15-tetraazaoctadecan-17-yl)nicotinamide] (Nicotinoyl-FAL[Lys(Et,iPr)]S-NH2) had a dissociation constant (Kd) at CBX5 (HP1α) chromodomain (one site binding model) of 6930 ± 820 nM.
`CCN(CCCC[C@H](NC(=O)[C@H](Cc1ccccc1)NC(=O)[C@H](C)NC(=O)[C@H](Cc1ccccc1)NC(=O)c1cccnc1)C(=O)N[C@@H](CO)C(N)=O)C(C)C` [UNC6384, N-((8S,11S,14S,17S)-8-(((S)-1-Amino-3-hydroxy-1-oxopropan-2-yl)carbamoyl)-11-benzyl-3-ethyl-2,14-dimethyl-10,13,16-trioxo-18-phenyl-3,9,12,15-tetraazaoctadecan-17-yl)nicotinamide] (Nicotinoyl-FAF[Lys(Et,iPr)]S-NH2) yielded a Kd on CBX5 (HP1α) chromodomain (one site binding model) of 3380 nM.
